Results as given in ChEMBL document CHEMBL1121509, “Metabolic N-hydroxylation. Use of substituent variation to modulate the in vitro bioactivation of 4-acetamidostilbenes” (J Med Chem, 1980).

Columns and labels:
Format in all cases: ADME
Details in all cases: microsomes
[1] = Compound was evaluated for the kinetic constant (Vmax) for the microsomal oxidation (hydroxamic acid metabolite)
[2] = Compound was evaluated for the apparent kinetic constant (Km) for the microsomal oxidation (hydroxamic acid metabolite)
[3] = Selectivity ratio of Vmax and Km for microsomal oxidation (hydroxamic acid metabolite)
Method in brief: (§1)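 V/K computed as Vmax/Km, an apparent first-order rate constant […], from Wilkinson-fitted kinetic constants of 10-min, 37 °C liver microsomal incubations with NADPH-generating system and paraoxon; metabolites quantified by TLC and dual-label (¹⁴C/³H) radiochemical assay.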

[4] = Compound was evaluated for the kinetic constant (Vmax) for the microsomal oxidation (hydroxymethyl metabolite); Values are pmol(1/mg of microsomal protein)min
[5] = Compound was evaluated for the apparent kinetic constant (Km) for the microsomal oxidation (hydroxymethyl metabolite)
[6] = Selectivity ratio of Vmax and Km for microsomal oxidation; method in brief: as §1
[7] = Selectivity ratio of Vmax and Km for microsomal oxidation (4'-hydroxy metabolite); method in brief: as §1
[8] = Compound was evaluated for the apparent kinetic constant (Km) for the microsomal oxidation (4'-hydroxy metabolite)
[9] = Compound was evaluated for the kinetic constant (Vmax) for the microsomal oxidation (hydroxamic acid metabolite); Values are pmol(1/mg of microsomal protein)min; design: unit: pmol/min/mg protein
[10] = Compound was evaluated for the kinetic constant (Vmax) for the microsomal oxidation (4'-hydroxy metabolite); Values are pmol(1/mg of microsomal protein)min
[11] = Compound was evaluated for the apparent kinetic constant (Km) for the microsomal oxidation (glycolamide metabolite)
[12] = Selectivity ratio of Vmax and Km for microsomal oxidation (glycolamide metabolite); method in brief: as §1
[13] = Compound was evaluated for the kinetic constant (Vmax) for the microsomal oxidation (glycolamide metabolite); Values are pmol(1/mg of microsomal protein)min
[14] = Compound was evaluated for the kinetic constant (Vmax) for the microsomal oxidation (omega-1 hydroxy metabolite); Values are pmol(1/mg of microsomal protein)min
[15] = Selectivity ratio of Vmax and Km for microsomal oxidation (omega-1 hydroxy metabolite); method in brief: as §1
[16] = Compound was evaluated for the apparent kinetic constant (Km) for the microsomal oxidation (omega-1 hydroxy metabolite)

SMILES	Km [2]	Ratio [3]	Ratio [6]	Vmax [9]	other results
CC(=O)Nc1ccc(/C=C/c2ccc(C)cc2)cc1	60 µM	4.05			Vmax [1]: 243
CC(=O)Nc1ccc(/C=C/c2ccc(C(C)(C)C)cc2)cc1			12.54		Vmax [4]: 1129; Km [5]: 90 µM
CC(=O)Nc1ccc(/C=C/c2ccccc2)cc1	2800 µM	0.99		2767	Ratio [7]: 0.93; Km [8]: 500 µM; Vmax [10]: 467
CC(=O)Nc1ccc(/C=C/c2ccc(Cl)cc2)cc1	3300 µM	0.03		98	Km [11]: 3500 µM; Ratio [12]: 0.005; Vmax [13]: 17
CC(=O)Nc1ccc(/C=C/c2ccc(F)cc2)cc1	2900 µM	0.03		88	Km [11]: 3300 µM; Ratio [12]: 0.008; Vmax [13]: 27
CC(=O)Nc1ccc(/C=C/c2ccc(C#N)cc2)cc1	310 µM		2.18	677	
CC(=O)Nc1ccc(/C=C/c2ccc(Br)cc2)cc1	1900 µM		0.24	457	
CCCCOc1ccc(/C=C/c2ccc(NC(C)=O)cc2)cc1	1200 µM	0.28		330	Vmax [14]: 530; Ratio [15]: 0.48; Km [16]: 1100 µM
